Screening data (PubChem)
Jurkat NFkB inh: inhibitors of induced NF-kB luciferase reporter, primary screen, TCR NF-kB activation inhibitor project, cell-based, luminescence, uHTS. Jurkat, PMA/ionomycin-induced NF-kB luciferase reporter. inhibition, % at 4 µM. 0.53% of 330,000 active; in the data active = inhibition above about 50%
697 NFkB inh: inhibitors of PMA/ionomycin-induced NF-kB reporter, 697 cells, primary screen, B-cell NF-kB inhibitor project, cell-based, luminescence, uHTS; 697 B-cell NF-kB luciferase reporter, 16 h; inhibition, % at 4 µM; 0.33% of 330,000 active; in the data active = inhibition above about 35%
UPR CHOP act: activators of apoptotic CHOP UPR arm, primary screen, cell-based, CHO-CHOP luciferase reporter, luminescence, uHTS. 0.34% of 330,000 active. activation, % at 10 µM. AID 449763, 2010. UPR activation; percent of tunicamycin response over DMSO baseline;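 active = at 10 µM dose, activation of 40% or more, normalized to positive control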
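Material: CHO-CHOP cells, stable luciferase reporter of PERK-eIF2a-CHOP signalling; quantity: 500 reporter cells seeded per well; buffer or medium: F12 medium containing 10% fetal bovine serum; compound: one dose, 10 µM in 0.5% DMSO; incubation: 6 h compound treatment, 37 °C; measured by: Steady-Glo luciferase luminescence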
UPR XBP1 act: activators of adaptive XBP1 UPR arm, primary screen, cell-based, CHO-XBP1 luciferase reporter, luminescence, uHTS | 0.33% of 330,000 active | activation, % at 20 µM | IRE1-XBP1 UPR activation; percent of tunicamycin response, DMSO as zero | AID 463104, 2010;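 active = versus positive control, 20 µM dose yields 30% or more activation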
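Material: CHO-XBP1 cells stably carrying IRE1-XBP1-driven luciferase reporter / Amount: 1000 cells per well / Compound: 20 µM, 1% DMSO / Times: 6 h treatment, 37 °C / Detection: luciferase luminescence / Measure: % activation of reporter signal versus tunicamycin and DMSO controls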
Gli-Sufu block: Gli-Sufu pathway antagonists, primary screen, luciferase luminescence, Sufu-KO-LIGHT cells, uHTS. Sufu-KO-LIGHT fibroblasts, Gli luciferase reporter luminescence. inhibition, % at 5 µM. 0.74% of 340,000 active. AID 588413, 2011;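 active = inhibition above about 55%, limit read from the data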
CHOP inhibitor: inhibitors of CHOP promoter induction, primary screen, cell-based, unfolded protein response, luciferase reporter; CHO-K1 CHOP-promoter luciferase, tunicamycin-induced, 15-18 h; inhibition, % at 10 µM; 3.8% of 220,000 active; AID 2732, 2010;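 active = compounds that reduced the stress-induced luciferase reporter signal by more than about 70% of percent inhibition, limit read from the data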
Each line names hits and unclear results; the compound was inactive in the other large screens. Compounds with a hit are over-represented: about 3.9% of the library has one in this group of screens.

CCC(C(=O)Nc1ccccc1OC)n1c(C(=O)OC)cc2ccsc21 (centres undefined)	CHOP inhibitor 81
O=C(O)c1ccc(N/N=C/c2ccc(OC(=O)c3cccc(Cl)c3)cc2)cc1	Gli-Sufu block 61, CHOP inhibitor 79
O=[N+]([O-])c1ccc(S(=O)(=O)Nc2ccncc2)cc1	none (no result: CHOP inhibitor)
Cc1ccc(-c2nnn(CC(=O)NC(=O)NC3CCCCC3)n2)cc1	none (no result: CHOP inhibitor)
CC(CC(=O)Nc1nnc(C(C)(C)C)s1)c1ccccc1 (centres undefined)	none (no result: CHOP inhibitor)
O=C(O)c1cccc(N/N=C/c2cccs2)c1	CHOP inhibitor 84
COC(=O)c1ccc(CNC(=O)COC(=O)C2CCC(C(C)(C)C)CC2)cc1 (centres undefined)	CHOP inhibitor 93
CCCNC(=S)NC1CC2CCCC(C1)N2Cc1ccc(F)cc1 (centres undefined)	none (no result: CHOP inhibitor)
COc1cc2c(C#Cc3cccnc3)c(-c3ccsc3)oc(=O)c2cc1OC	none (no result: CHOP inhibitor)
O=Cc1cn(-c2ccccc2)nc1-c1cc2cc(O)ccc2oc1=O	none
CCc1cccc(NC(=O)CCS(=O)(=O)c2cccc3nonc23)c1	CHOP inhibitor 83
Cc1ccc(C(=O)CSc2nnc3n2CCCCC3)s1	none (no result: CHOP inhibitor)
CCCN(CCC)C1Sc2ccc(C(=O)OC)cc2NC1=O (centres undefined)	CHOP inhibitor 82
CCOc1ccccc1NC(=O)c1nc[nH]c1C(=O)Nc1ccccc1OCC	none
CCOC(=O)c1sc(NC(=O)c2ccc(S(=O)(=O)N3CCCCC3)cc2)nc1-c1ccccc1	CHOP inhibitor 84
N#C/C(=C/C=C/c1ccccc1)C(=O)Nc1ccccc1	none
CC1CCc2nc(NC(=O)C3CC3)sc2C1 (centres undefined)	none
COc1ccc(/C=C/c2nc(N)nc(-c3ccccc3O)n2)cc1OC	CHOP inhibitor 79
O=C(Nc1cccc(C(F)(F)F)c1)Nc1ccc(N2CCCC2)c(S(=O)(=O)Nc2ccccc2Cl)c1	CHOP inhibitor 76
O=C1CN(c2nc(-c3ccccc3)c3cc(Cl)ccc3n2)c2ccccc2N1	CHOP inhibitor 73.9 (no result: Gli-Sufu block)
O=C(NC1CC1)c1ccc(CN(c2ccccc2)S(=O)(=O)c2ccccc2)cc1	none
O=C(NCc1ccccn1)C(=O)Nc1cc2c3c(c1)CC(=O)N3CCC2	none (no result: CHOP inhibitor)
CCCSc1nc(N2CCOCC2)c2c(c1C#N)CC(C)(C)SC2	CHOP inhibitor 78
CCNC(=S)N(CCO)Cc1cc2cc3c(cc2[nH]c1=O)OCO3	none (no result: CHOP inhibitor)
COc1ccc(-c2cc(C(=O)NCc3ccc(Cl)cc3)no2)cc1OC	CHOP inhibitor 73.3
CCN(C(=O)c1ccc2c(Cl)c3c(nc2c1)CCC3)c1ccc(C)c(C)c1	CHOP inhibitor 91
Cc1ccc(NC(=O)CSc2ccc(-c3ccco3)nn2)cc1	CHOP inhibitor 74
C[C@H]1COC(=O)CC/C=C\C[C@H](CC(=O)N(CCO)Cc2ccccc2)C(=O)N1	none (no result: CHOP inhibitor)
COc1ccccc1-c1oc2ccccc2c1C#CC(C)(C)O	none (no result: CHOP inhibitor)
CC(=O)c1cccc(NC(=O)COC(=O)c2ccccc2C)c1	none (no result: CHOP inhibitor)
COc1ccccc1CNC(=O)C(Cc1ccccc1)NC(=O)c1ccccc1 (centres undefined)	none (no result: CHOP inhibitor)
CC(CCc1ccccc1)NC(=O)c1ccccc1 (centres undefined)	none
O=C(NCCSCc1ccco1)c1ccc(=O)[nH]c1	none (no result: CHOP inhibitor)
CN(C1=C(NC(=O)c2ccccc2)C(=O)c2ccccc2C1=O)C1CCS(=O)(=O)C1 (centres undefined)	CHOP inhibitor 107 (no result: Gli-Sufu block)
CCN(C(=O)COC(=O)c1ccc(O)cc1O)c1c(N)n(Cc2ccccc2)c(=O)[nH]c1=O	none (no result: CHOP inhibitor)
O=C(Cn1ncc2c1-c1ccccc1OC2)Nc1ccc(S(=O)(=O)N2CCCCC2)cc1	CHOP inhibitor 86.4
Cc1ccc(S(=O)(=O)N2CCCN(C(=O)CNC(=O)c3cccc(C)c3)CC2)cc1	none (no result: CHOP inhibitor)
O=C(NCc1ccco1)c1cc2n(n1)C(C(F)(F)F)CC(c1ccc(Cl)c(Cl)c1)N2 (centres undefined)	CHOP inhibitor 88.3
O=C1c2ccccc2C2=Nc3ccccc3SC(c3cccc(F)c3)C12 (centres undefined)	CHOP inhibitor 74
COc1ccc(Nc2nc(OC)nc(N3CCN(c4ccc(OC)cc4)CC3)n2)cc1	CHOP inhibitor 77 (no result: Jurkat NFkB inh, 697 NFkB inh, UPR CHOP act, UPR XBP1 act)
Cc1cc(C)cc(Nc2ccc([N+](=O)[O-])nc2[N+](=O)[O-])c1	none
COc1cc(/C=C2/CCC/C(=C\c3cc(O)c(OC)c(Cl)c3)C2=O)cc(Cl)c1O	CHOP inhibitor 79.7
O=C(/C=C\c1ccccc1)Nc1ccc(NC(=O)c2ccco2)cc1	CHOP inhibitor 95
O=C(Nc1ccccc1C(=O)NCCCN1CCOCC1)c1ccc(Cl)cc1	none (no result: CHOP inhibitor)
CC(OC(=O)c1ccc(NS(=O)(=O)c2ccc3[nH]c(=O)[nH]c3c2)cc1)C(N)=O (centres undefined)	none (no result: CHOP inhibitor)
CCOc1ccc(CCNC(=O)c2ccc(=O)[nH]c2)cc1OCC	none (no result: CHOP inhibitor)
CCCc1ccc(/C=C2\C(=O)c3ccccc3C(O)=C2C(=O)OCC)cc1	CHOP inhibitor 86 (no result: Gli-Sufu block)
CSc1nc(-c2ccco2)nn1C(=O)c1ccc(C)cc1	CHOP inhibitor 80
CC(=O)c1c(C)[nH]c(C(=O)CN2C(=O)NC3(CCCCC3C)C2=O)c1C (centres undefined)	none (no result: CHOP inhibitor)
CCC1CCc2c(sc(N)c2C(N)=O)C1 (centres undefined)	none
O=C1N(Nc2ccccc2)C(c2ccc(Br)cc2)C12CCCC2 (centres undefined)	CHOP inhibitor 93.9
COc1ccc(OCCN2CCCC2)cc1Nc1nnc(Cl)c(Nc2ccccc2S(C)(=O)=O)n1	none (no result: Jurkat NFkB inh, 697 NFkB inh, UPR CHOP act, UPR XBP1 act, CHOP inhibitor)
CCOC(=O)C1(Cc2cccc(OC)c2)CCCN(C(=O)c2cc(C)on2)C1 (centres undefined)	none (no result: CHOP inhibitor)
CS(=O)(=O)N1CCN(c2ccc(NC(=O)c3ccc(-c4ccc(Cl)cc4)o3)cc2)CC1	CHOP inhibitor 75.2
N#Cc1c(-c2ccc(Br)cc2)cc(-c2cccnc2)nc1N	none
O=S(=O)(Nc1ccc(N=Nc2ccccc2)cc1)c1ccccc1	CHOP inhibitor 95
CCOC(=O)c1c(N)sc2c1CCC(CC)C2 (centres undefined)	CHOP inhibitor 77
COc1ccc(-c2cc(C(=O)Nc3c(Cl)cc(Cl)cc3Cl)c3ccccc3n2)cc1OC	CHOP inhibitor 79
O=C(O)c1cccc(N/N=C/c2ccc(OC(F)(F)F)cc2)c1	none (no result: CHOP inhibitor)
